A selection: hits, their analogues and other compounds. The true share with any hit is near 1.5%.
CXCR6 block: CXCR6 receptor inhibitors, primary screen, cell-based, beta-arrestin, luminescence, CHO-K1 PathHunter, 1536-well; hit rate 0.36% among 360,000; C-X-C chemokine receptor type 6 (Homo sapiens), O00574; inhibition, % at 20 µM; in the data active = inhibition above about 34%, passing the limit was not always enough;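 also: antagonist mode with CXCL16 agonist at 10 nM final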
APJ ag: agonists of human apelin receptor APJ, primary screen, CHO-K1 cells, PathHunter beta-arrestin, luminescence; P35414; 0% DMSO wells, 100% apelin; activation, % at 20 µM; hit rate 0.11% among 330,000;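 active = activation more than six SD over the plate average, tested at 20 µM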
Target sequence (P35414 whole entry, looked up): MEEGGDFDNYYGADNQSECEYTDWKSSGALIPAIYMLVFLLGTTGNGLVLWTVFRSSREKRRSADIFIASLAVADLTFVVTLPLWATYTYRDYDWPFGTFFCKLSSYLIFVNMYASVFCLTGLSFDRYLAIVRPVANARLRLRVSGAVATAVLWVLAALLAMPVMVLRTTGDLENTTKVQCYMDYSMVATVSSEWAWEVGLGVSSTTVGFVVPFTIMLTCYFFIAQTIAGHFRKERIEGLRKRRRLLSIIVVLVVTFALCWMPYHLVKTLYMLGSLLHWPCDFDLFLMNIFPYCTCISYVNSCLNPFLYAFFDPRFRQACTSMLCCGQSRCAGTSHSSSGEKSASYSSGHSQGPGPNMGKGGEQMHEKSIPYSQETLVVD
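Test system: CHO-K1 APJ beta-arrestin complementation cell line. Amount: cell density 1000 per well. Controls: DMSO negative, 10 nM Apelin-13 positive. Signal: luminescent beta-gal fragment complementation, chemiluminescent substrate. Read-out basis: agonist-driven arrestin binding to APJ. Timing: compound stimulation 90 min at 25 °C, detection 60 min.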
EBI2 antag: EBI2 receptor antagonists, beta-arrestin recruitment, primary screen, cell-based, luminescence, 7a,25-OHC stimulation, uHTS. 7a,25-OHC stimulated. AID 651636, 2012. hit rate 0.81% among 360,000. inhibition, % at 5 µM. G-protein coupled receptor 183 (Homo sapiens), P32249; in the data active = inhibition above about 38%;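 also: enzyme fragment complementation signal reports receptor beta-arrestin coupling in cells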
APJ antagonist: antagonists of human apelin receptor APJ, primary screen, CHO-K1 cells, beta-arrestin complementation, luminescence; P35414; inhibition, % at 20 µM; hit rate 0.32% among 330,000; AID 2521, 2010;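 active = inhibition above about 40% at 20 µM, limit read from the data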;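 also: cells challenged with 10 nM apelin-13 agonist together with compound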
CCR6 antag: CCR6 receptor antagonists, primary screen, cell-based, CHO-K1, luminescence, beta-arrestin, uHTS | inhibition, % at 20 µM | C-C chemokine receptor type 6 (Homo sapiens), P51684 | hit rate 0.49% among 340,000 | AID 493098, 2011 | CHO-K1 CCR6 PathHunter beta-arrestin, CCL20-stimulated;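 active = compounds whose inhibition of the agonist-driven luminescence signal at 20 µM reaches about 50%, limit read from the data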;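 also: cells stimulated with CCL20 at 14 nM final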
APJ ag confirm: agonists of human apelin receptor APJ, confirmation, cell-based, single concentration, CHO-K1, beta-arrestin, luminescence; shares compounds with APJ ag; hit rate 10% among 310; CHO-K1 APJ PathHunter beta-arrestin; activation, % at 20 µM;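 active = activation above 40%, taking the highest of four retests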
Hits are given with their value; 0 = inactive; - = not tested or not shown.

SMILES	CXCR6 block	APJ ag	EBI2 antag	APJ antagonist	CCR6 antag	APJ ag confirm
COC(=O)Cn1cc(/C=C(/C#N)C(=O)N2CCOCC2)c2ccccc21	0	12	0	0	0	0
CCC(C)NC(=O)CSC1=Nc2ccccc2C2=NC(CC(=O)NCc3ccc(F)cc3)C(=O)N12 (stereo not given)	0	51	0	0	0	0
c1ccc(-c2nc(N3CCCCCC3)nc(-n3ccnc3)n2)cc1	0	26	0	0	0	0
Cn1c(=O)c(=O)n(C)c2cc([N+](=O)[O-])c([N+](=O)[O-])cc21	0	0	0	0	0	-
O=C(NC1CCCCC1)c1cc2ccccc2cc1O	0	13	0	0	0	0
Cc1ccc(NC(=O)CSc2ccccc2NC(=O)c2cccc(Cl)c2)cc1Cl	0	14	0	0	0	0
CCN(CC(=O)N1CCCC1)S(=O)(=O)c1cc(C)ccc1OC	0	30	0	0	0	0
O=C(/C=C/c1cc(Br)ccc1O)c1ccco1	0	0	0	0	64	-
CCOC1=C2[C@H]([C@H]3C(=O)N(c4ccccc4)C(=O)[C@H]3C1)[C@@H](C(C)C)N(S(=O)(=O)c1ccc(C)cc1)[C@H]2c1ccccc1	0	-	0	-	-	-
COc1cc(OC)cc(-c2n[nH]c(=S)n2-c2cc(OC)ccc2OC)c1	0	36	0	0	0	40
COc1ccc(/C=N/Nc2cc(C)nc3ccc(OC)cc23)c(OC)c1	0	61	0	0	0	64
O=C(COC(=O)c1ccc2c(c1Cl)C(=O)c1ccccc1C2=O)NC1CC1	0	13	0	0	0	0
CC(=O)Nc1ccc(OCC(=O)Nc2ccc(Cl)c(S(=O)(=O)N3CCOCC3)c2)cc1	0	17	0	0	-	0
O=C(NNc1ccccc1)OCc1ccccc1	0	-	0	-	-	-
COc1cc2c(cc1NC(=O)c1ccc(C)c([N+](=O)[O-])c1)oc1ccccc12	0	0	0	0	0	-
Cc1ccc(NC(=O)c2cc([N+](=O)[O-])ccc2N2CCCC2)cc1	0	0	0	0	0	-
O=c1nc2s/c(=C\c3ccc(-c4ccccc4[N+](=O)[O-])o3)c(=O)n2nc1-c1ccccc1	0	-	0	-	58	-
COC(=O)c1ccc(/C=C/C(=O)OCC(=O)Nc2sccc2C(N)=O)cc1	0	31	0	0	0	47
COc1ccc(OC2(C)CCN(Cc3ccc(-c4ccccc4)o3)C2)cc1 (stereo not given)	0	-	0	-	-	-
Cc1c(C(=O)N2CCN(c3ncccn3)CC2)oc2ccc(F)cc12	0	0	0	0	0	-
Cc1ccc(S(=O)(=O)Nc2ccc(C(=O)N3CCN(c4ccccc4O)CC3)cc2)cc1[N+](=O)[O-]	0	0	0	0	0	-
COC(=O)c1ccc(-c2cc(CC3(C(=O)OC)CCN(C(=O)OC(C)(C)C)CC3)on2)cc1	0	36	0	0	0	0
Cc1cccc(C(=O)NNC(=O)c2csc(N3CCOCC3)n2)c1C	0	0	0	0	0	-
CCSc1ccc(/C(N)=N/OC(=O)c2cccs2)cn1	0	43	0	0	0	0
CC1CCN(S(=O)(=O)c2ccc(C(=O)N3CCCC(C(F)(F)F)C3)cc2)CC1 (stereo not given)	0	0	0	0	0	-
SMILES	CXCR6 block	APJ ag	EBI2 antag	APJ antagonist	CCR6 antag	APJ ag confirm
N/C(=N\OC(=O)N1CCOCC1)c1ccc(Br)cc1	0	0	0	0	0	-
CC(C)C(=O)N1CCN(c2ccc(NC(=O)COc3ccccc3[N+](=O)[O-])cc2)CC1	0	16	0	0	0	54
CCOC(=O)CSC1=Nc2ccccc2C2=NC(CC(=O)NCc3ccccc3)C(=O)N12 (stereo not given)	0	0	0	0	0	-
CC(=O)Nc1ccc(NC(=O)COC(=O)c2ccc([N+](=O)[O-])o2)cc1	0	12	0	0	0	0
COC(=O)C1(Cc2cc(-c3cccnc3)no2)CCN(C(=O)OC(C)(C)C)CC1	0	36	0	0	0	0
Cc1cccc(NC(=O)/C=C/c2ccc([N+](=O)[O-])s2)c1	0	-	0	-	0	-
Cc1cccc(C(=O)Nc2sc3c(c2C(=O)O)CCCC3)c1	0	0	0	0	0	-
CCc1nnc(NC(=O)C2CC(=O)N(Cc3ccccc3)C2)s1 (stereo not given)	0	0	0	0	0	-
O=C(c1ccco1)N1CCN(S(=O)(=O)c2cccs2)CC1	0	0	0	0	0	-
COC(=O)c1ccc2c(=O)n(CCCN3CCOCC3)c(=S)[nH]c2c1	0	0	0	0	0	-
Cn1c(N)c(C(=O)CSc2nnc3n2CCCCC3)c(=O)n(C)c1=O	0	0	0	0	0	-
CCc1nnc(NC(=O)CSc2nc3cccnc3n2C2CCCCC2)s1	0	53	0	0	0	62
Cc1ccc(-c2cc(-c3ccccc3)c(C#N)c(N)n2)o1	0	0	0	0	77.9	-
CC1=C(C)/C(=N\OS(=O)(=O)c2ccccc2)C=CC1=O	51	41	0	0	87	0
Cc1cccc(C(=O)Nc2ccccc2SCC(=O)Nc2ccc(C)c(Cl)c2)c1	0	0	0	0	0	-
O=C(N/N=C/c1cccc([N+](=O)[O-])c1)C1CC1c1ccccc1 (stereo not given)	0	0	0	0	0	-
Cc1cc(C)n2nc(SCC(=O)Nc3c(C)nn(-c4ccccc4)c3C)nc2n1	0	39	0	0	0	0
O=C(c1ccc([N+](=O)[O-])o1)N1CCN(c2nc3c(Cl)cccc3s2)CC1	0	32	0	0	0	0
CCN1/C(=C2\C(=O)N(c3ccccc3)N=C2C)C=Cc2cc(C)ccc21	0	0	0	0	0	-
Cc1ccc(C(=O)C2CCN(C(=S)NCC3CCCO3)CC2)cc1 (stereo not given)	0	0	0	0	0	-
O=C(C(=O)N1CCC(c2ccccc2)CC1)c1cccc([N+](=O)[O-])c1	-	-	0	-	-	-
COCCNC(=O)C1(C)CCCN(C(=O)c2cc(F)cc(F)c2)C1 (stereo not given)	0	-	0	-	-	-
CN(c1ccccc1)S(=O)(=O)c1cccc(NC(=O)c2cc(=O)c3ccccc3o2)c1	0	12	0	0	0	0
CN(C)S(=O)(=O)c1ccc(-c2csc(N/N=C/c3ccc(O)cc3)n2)cc1	0	16	0	0	0	0
Cc1ccc(-c2nn(-c3ccccc3)cc2C=C2SC(=S)N(CCS(=O)(=O)O)C2=O)cc1	0	-	0	-	-	-
Cc1ccccc1C(=O)N1CCC(C(=O)N2CCN(c3ncccn3)CC2)CC1	0	0	0	0	0	-
Oc1ccc(COCc2ccccc2)c2cccnc12	0	0	0	0	0	-

From PubChem
